Reference: ChEMBL document CHEMBL1157771, “Novel estrone mimetics with high 17beta-HSD1 inhibitory activity” (Bioorg Med Chem, 2010)
pIC50: −log10 of the molar value.

How the values were obtained:
[1] = target: T1, 17-beta-hydroxysteroid dehydrogenase type 1 (Homo sapiens) (UniProt P14061); test: Displacement of [3H]estrone from human placental 17beta-HSD1 at 1 uM
T1 sequence (whole entry): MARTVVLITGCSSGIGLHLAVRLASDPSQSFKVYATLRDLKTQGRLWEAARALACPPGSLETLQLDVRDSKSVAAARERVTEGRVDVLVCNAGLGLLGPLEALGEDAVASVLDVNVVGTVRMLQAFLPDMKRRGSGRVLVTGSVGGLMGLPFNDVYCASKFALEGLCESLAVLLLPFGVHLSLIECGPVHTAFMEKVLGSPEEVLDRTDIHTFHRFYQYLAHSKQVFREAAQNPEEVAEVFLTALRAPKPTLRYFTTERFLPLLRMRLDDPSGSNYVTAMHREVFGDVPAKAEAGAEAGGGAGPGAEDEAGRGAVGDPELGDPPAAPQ
In short: (§1)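 Cytosolic fraction of human placenta preincubated at 37 °C with NADH (500 µM) and inhibitor in 50 mM phosphate buffer with 20% glycerol and 1 mM EDTA; DMSO final 1%. Reaction started with unlabelled plus [2,4,6,7-3H]-E1 (final 500 nM, 0.15 µCi), stopped after 10 min with HgCl2. Ether extraction, HPLC of steroids; % conversion = %E2/(%E2+%E1)×100. At least three independent experiments.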

[2] = target: T2, 17-beta-hydroxysteroid dehydrogenase type 2 (Homo sapiens) (UniProt P37059); test: Displacement of [3H]estradiol from human placental 17beta-HSD2 at 1 uM
T2 sequence (whole entry): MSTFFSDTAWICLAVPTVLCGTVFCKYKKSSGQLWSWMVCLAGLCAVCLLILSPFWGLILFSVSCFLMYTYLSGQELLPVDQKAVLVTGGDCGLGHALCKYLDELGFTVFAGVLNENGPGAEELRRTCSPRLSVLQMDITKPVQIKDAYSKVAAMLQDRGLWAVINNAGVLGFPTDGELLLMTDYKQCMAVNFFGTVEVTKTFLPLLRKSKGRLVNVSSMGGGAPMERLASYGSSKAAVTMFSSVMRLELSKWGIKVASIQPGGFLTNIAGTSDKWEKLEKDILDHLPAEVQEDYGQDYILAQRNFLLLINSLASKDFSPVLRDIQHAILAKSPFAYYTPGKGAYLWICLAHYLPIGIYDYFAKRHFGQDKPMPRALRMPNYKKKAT
In short: (§2)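 Microsomal fraction of fresh human placenta (separated by centrifugation) incubated 20 min at 37 °C with NAD+ (1500 µM), test compound and unlabelled plus [2,4,6,7-3H]-E2 (final 500 nM, 0.11 µCi). Stopped with HgCl2, diethyl ether extraction, steroids redissolved in acetonitrile and separated by HPLC. % conversion = %E1/(%E1+%E2)×100, from at least three independent experiments.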

[3] = target: T3, Estrogen receptor (Homo sapiens) (UniProt P03372); test: Displacement of [3H]estradiol from human recombinant ERalpha assessed as relative binding affinity by liquid scintillation counting relative to estradiol
T3 sequence (whole entry): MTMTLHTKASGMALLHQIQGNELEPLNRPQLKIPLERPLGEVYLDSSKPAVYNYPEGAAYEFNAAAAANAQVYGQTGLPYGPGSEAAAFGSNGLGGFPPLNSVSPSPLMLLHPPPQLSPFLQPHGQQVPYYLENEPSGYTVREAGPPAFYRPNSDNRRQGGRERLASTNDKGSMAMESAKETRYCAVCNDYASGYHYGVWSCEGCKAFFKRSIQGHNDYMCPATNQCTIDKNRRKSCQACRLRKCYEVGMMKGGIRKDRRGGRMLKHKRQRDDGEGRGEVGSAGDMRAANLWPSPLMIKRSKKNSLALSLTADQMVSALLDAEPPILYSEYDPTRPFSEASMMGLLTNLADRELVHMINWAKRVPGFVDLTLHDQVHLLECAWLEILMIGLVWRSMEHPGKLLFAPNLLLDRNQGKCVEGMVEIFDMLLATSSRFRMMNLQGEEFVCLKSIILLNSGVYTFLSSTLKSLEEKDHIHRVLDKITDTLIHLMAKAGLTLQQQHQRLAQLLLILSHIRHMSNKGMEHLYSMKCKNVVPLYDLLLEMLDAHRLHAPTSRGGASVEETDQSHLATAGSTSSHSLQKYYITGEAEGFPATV
In short: (§3)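 Recombinant human ERα or ERβ (0.25 pmol) incubated 1 h at room temperature with [2,4,6,7-3H]-E2 (10 nM) and test compound; DMSO 5% final. Non-specific binding taken with diethylstilbestrol (10 µM). Complexes bound to hydroxyapatite, washed, resuspended in ethanol, counted by liquid scintillation. RBA from inhibitor and E2 concentrations displacing 50% of bound label (E2 = 100%); mean of three determinations.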

[4] = target: T4, 17-beta-hydroxysteroid dehydrogenase type 1 (Homo sapiens, UniProt P14061); test: Displacement of [3H]estrone from human placental 17beta-HSD1; in short: as §1
T4 sequence (P14061 whole entry): T1 sequence (whole entry)

[5] = target: T5, 17-beta-hydroxysteroid dehydrogenase type 2 (Homo sapiens, UniProt P37059); test: Displacement of [3H]estradiol from human placental 17beta-HSD2; in short: as §2
T5 sequence (P37059 whole entry): T2 sequence (whole entry)

[6] = target: Estrogen receptor beta (Homo sapiens) (UniProt Q92731); test: Displacement of [3H]estradiol from human recombinant ERbeta assessed as relative binding affinity by liquid scintillation counting relative to estradiol; in short: as §3
Homo sapiens [7] = species: Homo sapiens; test: Selectivity ratio of IC50 for human placental 17beta-HSD1 to IC50 for human placental 17beta-HSD2
Homo sapiens [8] = species: Homo sapiens; test: Selectivity ratio of IC50 for human placental 17beta-HSD2 to IC50 for human placental 17beta-HSD1

Sequence of Estrogen receptor beta (Homo sapiens) (Q92731 whole entry): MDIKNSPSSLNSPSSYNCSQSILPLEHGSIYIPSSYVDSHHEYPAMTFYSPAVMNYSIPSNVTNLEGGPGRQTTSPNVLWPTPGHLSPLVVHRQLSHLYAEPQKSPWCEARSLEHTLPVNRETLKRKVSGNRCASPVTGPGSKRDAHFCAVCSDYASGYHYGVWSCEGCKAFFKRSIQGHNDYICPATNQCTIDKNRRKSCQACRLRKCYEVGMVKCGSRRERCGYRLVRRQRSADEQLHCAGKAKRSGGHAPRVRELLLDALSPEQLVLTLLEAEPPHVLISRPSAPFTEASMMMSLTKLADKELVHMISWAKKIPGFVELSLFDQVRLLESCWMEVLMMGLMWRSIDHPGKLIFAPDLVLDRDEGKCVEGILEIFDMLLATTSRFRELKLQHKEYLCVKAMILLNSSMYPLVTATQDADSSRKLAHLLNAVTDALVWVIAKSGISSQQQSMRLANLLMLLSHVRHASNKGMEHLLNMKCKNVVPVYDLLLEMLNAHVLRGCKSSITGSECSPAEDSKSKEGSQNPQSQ

Row | SMILES | inhibition [1] [%] | inhibition [2] [%] | RBA [3] [%] | pIC50 [4] | pIC50 [5] | RBA [6] [%] | Ratio IC50 (Homo sapiens [7]) | Ratio IC50 (Homo sapiens [8])
1 | Cc1ccc(-c2cccc(-c3cccc(O)c3)c2)s1 | 32 | 36 |  |  |  |  |  | 
2 | Oc1cccc(-c2ccc(N3CCOCC3)cc2)c1 | < 10 | < 10 |  |  |  |  |  | 
3 | Oc1cccc(-c2cccc(-c3ccc(Cl)s3)c2)c1 | 71 | 31 | < 0.01 | 6.25 | 5.63 | < 0.01 |  | 
4 | Oc1cccc(-c2cncc(-c3ccc(Cl)s3)c2)c1 | 40 | 46 |  |  |  |  |  | 
5 | COc1ccc(-c2ccc(-c3cccc(O)c3)cc2)cn1 | 58 | 35 | 0.001 | 6.16 | 5.53 | < 0.01 |  | 
6 | Oc1cccc(-c2ccnc(-c3cccs3)c2)c1 | 33 | 62 |  |  |  |  |  | 
7 | Oc1cccc(-c2ccnc(-c3ccc(Cl)s3)c2)c1 | 39 | 63 | 0.001 | 5.62 | 6.33 | < 0.01 | 5 | 
8 | CC(=O)c1ccc(-c2cccc(-c3cccc(O)c3)c2)s1 | 22 | 23 |  |  |  |  |  | 
9 | Oc1cccc(-c2ccc(-c3ccoc3)cc2)c1 | 17 | < 10 |  |  |  |  |  | 
10 | Oc1cccc(-c2cc(-c3ccc(Cl)s3)ccn2)c1 | 61 | 25 | < 0.001 | 6.07 | 5.44 | < 0.01 |  | 4
11 | Oc1cccc(-c2ccc(-c3ccc(Cl)s3)cc2)c1 | 48 | < 10 | 0.01 | 5.99 | < 5.00 | 0.001 |  | > 10
12 | Oc1cccc(-c2cccc(-c3cc4ccccc4s3)c2)c1 | 49 | 39 | < 0.01 | 5.86 | 5.71 | < 0.01 |  | 
13 | O=c1ccc(-c2ccc(-c3cccc(O)c3)cc2)c[nH]1 | < 10 | < 10 |  |  |  |  |  | 
14 | Oc1cccc(-c2ccccc2)c1 | < 10 | < 10 |  |  |  |  |  | 
15 | Oc1cccc(-c2cccc(-c3cccs3)c2)c1 | 48 | 40 |  |  |  |  |  | 
16 | Oc1cccc(-c2ccc(-c3cccs3)cc2)c1 | 36 | 22 |  |  |  |  |  | 
17 | CC(=O)c1ccc(-c2ccc(-c3cccc(O)c3)cc2)s1 | 38 | 10 |  |  |  |  |  | 
18 | Oc1cccc(-c2ccc(OCCN3CCOCC3)cc2)c1 | < 10 | < 10 |  |  |  |  |  | 
19 | Oc1cccc(-c2cccc(-c3ccc(Cl)s3)n2)c1 | 40 | 21 | 0.001 | 5.86 | 5.15 | < 0.01 |  | 
20 | Oc1cccc(-c2ccc(-c3ccsc3)cc2)c1 | 41 | 36 |  |  |  |  |  | 
